Experimental data taken from ChEMBL document CHEMBL4765345, “Design, synthesis, and biological evaluation of dual targeting inhibitors of histone deacetylase 6/8 and bromodomain BRPF1” (Eur J Med Chem, 2020).

What was measured:
Peregrin = target: T1, Peregrin (Homo sapiens, UniProt P55201); experiment: Binding affinity to BRPF1 (unknown origin) by Isothermal titration calorimetry; conditions: read-out: Kd
T1 sequence (P55201 whole entry): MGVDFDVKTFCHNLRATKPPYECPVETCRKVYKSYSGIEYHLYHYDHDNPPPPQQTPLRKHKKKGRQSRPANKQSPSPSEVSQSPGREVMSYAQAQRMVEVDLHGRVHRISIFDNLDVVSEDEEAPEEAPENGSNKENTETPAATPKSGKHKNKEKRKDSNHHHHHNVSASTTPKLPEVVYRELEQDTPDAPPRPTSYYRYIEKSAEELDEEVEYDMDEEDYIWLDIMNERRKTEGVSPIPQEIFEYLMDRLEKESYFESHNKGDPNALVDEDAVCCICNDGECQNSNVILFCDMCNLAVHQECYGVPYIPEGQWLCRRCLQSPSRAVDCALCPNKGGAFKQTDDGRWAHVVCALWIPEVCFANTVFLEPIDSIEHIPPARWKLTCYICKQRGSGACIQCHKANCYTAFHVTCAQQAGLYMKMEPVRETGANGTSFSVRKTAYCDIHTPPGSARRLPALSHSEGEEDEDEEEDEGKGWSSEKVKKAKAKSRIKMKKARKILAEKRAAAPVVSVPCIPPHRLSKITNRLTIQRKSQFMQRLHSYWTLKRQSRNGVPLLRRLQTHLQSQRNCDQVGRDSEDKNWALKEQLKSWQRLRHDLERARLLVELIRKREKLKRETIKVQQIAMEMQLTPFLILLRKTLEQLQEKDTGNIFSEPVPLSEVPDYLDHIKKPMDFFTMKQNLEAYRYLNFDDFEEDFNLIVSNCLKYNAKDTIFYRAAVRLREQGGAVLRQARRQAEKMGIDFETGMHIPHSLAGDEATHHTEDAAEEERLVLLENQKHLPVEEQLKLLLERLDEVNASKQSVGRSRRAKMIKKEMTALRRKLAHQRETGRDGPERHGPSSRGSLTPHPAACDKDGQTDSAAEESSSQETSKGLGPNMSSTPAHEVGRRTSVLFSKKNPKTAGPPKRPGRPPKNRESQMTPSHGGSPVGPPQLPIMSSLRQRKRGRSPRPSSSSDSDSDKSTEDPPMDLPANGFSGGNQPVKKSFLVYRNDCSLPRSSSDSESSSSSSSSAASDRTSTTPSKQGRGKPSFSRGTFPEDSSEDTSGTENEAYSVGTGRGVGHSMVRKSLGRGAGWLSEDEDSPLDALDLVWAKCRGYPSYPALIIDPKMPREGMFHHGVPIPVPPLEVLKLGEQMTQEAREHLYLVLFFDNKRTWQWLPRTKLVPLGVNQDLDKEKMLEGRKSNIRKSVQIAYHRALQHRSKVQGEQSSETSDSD
How it was run: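 Isothermal titration calorimetry with recombinant BRPF1 (200–400 μM) in the injection syringe titrated into ligand (20–40 μM) in the sample cell. Kd was fitted from the titrations and reported with its P99 interval.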

THP-1 = experiment: Antiproliferative activity against human THP-1 assessed as reduction in cell growth at 20 uM by CellTiter-non radioactive cell proliferation assay; format: functional
HL-60 = experiment: Antiproliferative activity against human HL60 assessed as reduction in cell growth at 100 uM by CellTiter-non radioactive cell proliferation assay; format: functional

- Kd (Peregrin): 67 nM
SMILES: COc1ccc(C(=O)NO)cc1S(=O)(=O)Nc1ccc2c(c1)cc(C)c(=O)n2C
- inhibition at 20 µM (THP-1): 32%
- inhibition at 100 µM (HL-60): 39%
